Test results as given in publication PMC12828150 (Acta Pharmaceutica Sinica. B, 2025).
pIC50: −log10 of the molar value.

What was measured:
[1] = test system: HeLa; assay: Antiproliferative activity, HeLa cells; assay type: cell-based; conditions: read-out: HeLa IC50
How it was run: (§1)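 Cells seeded at 1000 per well in RPMI-1640 with 10% FBS and left 24 h before adding diluted test compound. After 96 h exposure, viability was read by CellTiter-Glo luminescence. Readings were normalised as % of untreated cells and IC50 derived. n = 3, values averaged.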

[2] = test system: HepG2; assay: Antiproliferative activity, HepG2 cells; assay type: cell-based; conditions: read-out: HepG2 IC50
How it was run: as §1

SMILES: CN1CCC(NC2CCc3[nH]c4c(C(N)=O)ccc(-c5ccccc5Cl)c4c3C2)CC1 (centres unmarked) [WJ0909]
- pIC50 [1]: 7.77
- pIC50 [2]: 7.62
